Assay results published in ChEMBL document CHEMBL3352330, “Discovery of azetidine based ene-amides as potent bacterial enoyl ACP reductase (FabI) inhibitors” (Eur J Med Chem, 2014).
pIC50: −log10 of the molar value. ≈ marks a conversion by molar mass, not a printed value.

Assays:
[1] = target: T1, Enoyl-[acyl-carrier-protein] reductase [NADPH] FabI (Staphylococcus aureus) (UniProt Q6GI75); test: Inhibition of Staphylococcus aureus FabI-mediated reduction of enoyl-ACP preincubated at 1 uM for 30 mins measured after 2 hrs by spectrophotometry
T1 sequence (whole entry): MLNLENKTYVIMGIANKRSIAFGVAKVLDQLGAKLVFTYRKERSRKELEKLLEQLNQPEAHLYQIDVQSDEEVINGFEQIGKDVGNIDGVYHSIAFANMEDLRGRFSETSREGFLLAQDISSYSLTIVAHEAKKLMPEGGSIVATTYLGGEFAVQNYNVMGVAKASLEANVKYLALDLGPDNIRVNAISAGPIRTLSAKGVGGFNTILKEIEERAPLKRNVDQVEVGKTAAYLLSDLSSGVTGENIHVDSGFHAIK
Outline: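 Spectrophotometric FabI assay in 100 mM sodium ADA buffer, pH 6.5. Enzyme (2400 ng/assay) preincubated 30 min with NADH and compound. Reaction started with crotonoyl CoA. After 2 h at room temperature, NADH oxidation read as the fall in absorbance at 340 nm.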

Staphylococcus aureus [2] = test: Antibacterial activity against methicillin-sensitive Staphylococcus aureus ATCC 29213 after 16 to 20 hrs by broth microdilution method; format: functional
Outline: (§1)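 Broth microdilution in MHB, serial two-fold compound dilutions; final inoculum 5 × 10⁵ CFU/mL; broth, compound and organism controls in duplicate; S. aureus ATCC 29213 as quality control strain; incubation 35 °C, 16–20 h, ambient air; growth read by unaided eye with viewing device, end point set against no-antibiotic control wells.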

Staphylococcus aureus [3] = test: Antibacterial activity against methicillin-resistant Staphylococcus aureus ATCC 33591 after 16 to 20 hrs by broth microdilution method; format: functional; outline: as §1
[4] = test system: Staphylococcus epidermidis; test: Antibacterial activity against methicillin-resistant Staphylococcus epidermidis AUCC 704 after 16 to 20 hrs by broth microdilution method; format: functional; outline: as §1
[5] = target: T2, Enoyl-[acyl-carrier-protein] reductase [NADPH] FabI (Staphylococcus aureus, UniProt Q6GI75); test: Inhibition of Staphylococcus aureus FabI-mediated reduction of enoyl-ACP preincubated for 30 mins measured after 2 hrs by spectrophotometry
T2 sequence (Q6GI75 whole entry): T1 sequence (whole entry)

[6] = Tmax in Swiss albino CD-1 mouse at 10 mg/kg, po administered as single dose; format: ADME, organism-based; parameters: dose 10 mg/kg, route oral; conditions: in vivo
Outline: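 Oral gavage, 10 mg/kg single dose, given as a suspension in 0.25% Tween 80 with 0.225% sodium carboxymethyl cellulose. Blood drawn from the retro-orbital plexus into EDTA at set times (sparse sampling, n = 3 per time point). Plasma stored at −20 °C and assayed by LC-MS/MS. Parameters from non-compartmental analysis.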

Staphylococcus aureus [7] = test: Antibacterial activity against methicillin-resistant Staphylococcus aureus ATCC 33591 infected in Swiss albino CD-1 mouse compound administered orally bid at 1 hr and 4 hrs post infection; format: functional; conditions: ATCC 33591, po
[8] = Metabolic stability in mouse liver mirosomes assessed as compound remaining at 1 uM after 15 mins by LC-MS/MS analysis; format: ADME, tissue-based; conditions: liver microsomes, read-out: Stability
Outline: (§2)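 Compound tested at 1 µM in mouse liver microsomes (0.3 mg/mL protein) with 1 mM NADPH in KH₂PO₄ buffer, pH 7.4, at 37 °C. Reactions stopped at 0, 15 and 60 min with acetonitrile containing carbamazepine internal standard. Samples centrifuged and the supernatant analysed by LC-MS/MS.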

[9] = Metabolic stability in mouse liver mirosomes assessed as compound remaining at 1 uM after 60 mins by LC-MS/MS analysis; format: ADME, tissue-based; conditions: liver microsomes, read-out: Stability; outline: as §2
[10] = AUC in Swiss albino CD-1 mouse at 10 mg/kg, po administered as single dose; format: ADME, organism-based; parameters: dose 10 mg/kg, route oral; conditions: plasma
Outline: (§3)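 Blood drawn from the retro-orbital plexus into EDTA at set times (sparse sampling, n = 3 per time point). Plasma stored at −20 °C and assayed by LC-MS/MS. Parameters from non-compartmental analysis.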

[11] = Cmax in Swiss albino CD-1 mouse at 10 mg/kg, po administered as single dose; format: ADME, organism-based; parameters: dose 10 mg/kg, route oral; conditions: in vivo; outline: as §3
[12] = Half life in Swiss albino CD-1 mouse at 10 mg/kg, po administered as single dose; format: ADME, organism-based; parameters: dose 10 mg/kg, route oral; conditions: in vivo; outline: as §3

SMILES | inhibition [1] | MIC (Staphylococcus aureus [2]) | MIC (Staphylococcus aureus [3]) | MIC [4] | pIC50 [5] | Tmax [6] | ED50 (Staphylococcus aureus [7]) | remaining at 0.25 h, 1 µM [8] | remaining at 1 h, 1 µM [9] | AUC [10] | Cmax [11] | half-life [12]
O=C1CCc2cc(/C=C/C(=O)N3CC(Cc4nc5ccccc5s4)C3)cnc2N1 | 41% | 2 µg/mL (≈ 4.94 µM) | 4 µg/mL (≈ 9.89 µM) | 2 µg/mL (≈ 4.94 µM) | – | – | – | – | – | – | – | –
Cc1c(C2CN(C(=O)/C=C/c3cnc4c(c3)CCC(=O)N4)C2)oc2ccc(Cl)cc12 | 82% | 0.25 µg/mL (≈ 0.593 µM) | 0.25 µg/mL (≈ 0.593 µM) | 0.5 µg/mL (≈ 1.19 µM) | 6.69 | 1 h | – | – | – | – | – | –
O=C1CCc2cc(/C=C/C(=O)N3CC(COc4ccccc4)C3)cnc2N1 | 81% | 0.25 µg/mL (≈ 0.688 µM) | 0.25 µg/mL (≈ 0.688 µM) | 1 µg/mL (≈ 2.75 µM) | 6.58 | – | – | – | – | – | – | –
Cc1cccc(OCC2CN(C(=O)/C=C/c3cnc4c(c3)CCC(=O)N4)C2)c1 | 47% | 2 µg/mL (≈ 5.3 µM) | 2 µg/mL (≈ 5.3 µM) | 2 µg/mL (≈ 5.3 µM) | – | – | – | – | – | – | – | –
O=C1CCc2cc(/C=C/C(=O)N3CC(OCc4ccccc4)C3)cnc2N1 | 69% | 1 µg/mL (≈ 2.75 µM) | 2 µg/mL (≈ 5.5 µM) | 2 µg/mL (≈ 5.5 µM) | 6.42 | – | – | – | – | – | – | –
O=C1CCc2cc(/C=C/C(=O)N3CC(COc4cccc(F)c4)C3)cnc2N1 | 89% | 1 µg/mL (≈ 2.62 µM) | 2 µg/mL (≈ 5.24 µM) | 2 µg/mL (≈ 5.24 µM) | 6.36 | – | – | – | – | – | – | –
Cc1c(C2CN(C(=O)/C=C/c3cnc4c(c3)NCCC(=O)N4)C2)oc2ccccc12 | 92% | 0.25 µg/mL (≈ 0.621 µM) | 0.5 µg/mL (≈ 1.24 µM) | 1 µg/mL (≈ 2.48 µM) | 6.50 | – | – | – | – | – | – | –
Cc1c(C2CN(C(=O)/C=C/c3cnc4c(c3)CCC(=O)N4)C2)sc2ccccc12 | 89% | 0.125 µg/mL (≈ 0.31 µM) | 0.25 µg/mL (≈ 0.62 µM) | 2 µg/mL (≈ 4.96 µM) | 6.15 | 4 h | – | – | – | – | – | –
Cc1c(C2CN(C(=O)/C=C/c3cnc4c(c3)CCC(=O)N4)C2)oc2ccccc12 | 96% | 0.06 µg/mL (≈ 0.155 µM) | 0.06 µg/mL (≈ 0.155 µM) | 0.5 µg/mL (≈ 1.29 µM) | 6.85 | 2 h | 0.9 mg/kg | – | – | – | – | –
O=C1CCc2cc(/C=C/C(=O)N3CC(COc4ccccc4F)C3)cnc2N1 | 99% | 1 µg/mL (≈ 2.62 µM) | 1 µg/mL (≈ 2.62 µM) | 2 µg/mL (≈ 5.24 µM) | 6.42 | – | – | – | – | – | – | –
COc1ccc2oc(C3CN(C(=O)/C=C/c4cnc5c(c4)CCC(=O)N5)C3)c(C)c2c1 | – | 0.5 µg/mL (≈ 1.2 µM) | 1 µg/mL (≈ 2.4 µM) | 2 µg/mL (≈ 4.79 µM) | – | – | – | – | – | – | – | –
O=C1CCc2cc(/C=C/C(=O)N3CC(c4ccccc4)C3)cnc2N1 | 80% | 1 µg/mL (≈ 3 µM) | 2 µg/mL (≈ 6 µM) | 2 µg/mL (≈ 6 µM) | 6.31 | – | – | – | – | – | – | –
Cc1c(CN(C)C(=O)/C=C/c2cnc3c(c2)CCC(=O)N3)oc2ccccc12 [AFN-1252] | 100% | 0.008 µg/mL (≈ 0.0213 µM) | 0.008 µg/mL (≈ 0.0213 µM) | 0.008 µg/mL (≈ 0.0213 µM) | 7.54 | 1 h | – | 55.4% | 17.5% | 2200 ng·h/mL | 440 ng/mL | 1.84 h
CC(=O)NC[C@H]1CN(c2ccc(N3CCOCC3)c(F)c2)C(=O)O1 [LINEZOLID] | – | – | – | – | – | – | 2.8 mg/kg | – | – | – | – | –
Cc1c(C2CN(C(=O)/C=C/c3ccc(NC(=O)Cn4ccnn4)nc3)C2)oc2ccccc12 | 66% | > 32 µg/mL | > 32 µg/mL | > 32 µg/mL | 6.07 | – | – | – | – | – | – | –
